From publication PMC8106974 (Psychopharmacology, 2020)
Counter-ions that a name gives are not always drawn.

What was measured:
Type in all cases: in vivo
male Sprague Dawley rats = assay: SNL-induced tactile allodynia, von Frey; settings: i.v.
In short: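 Male Sprague Dawley rats (250–350g) were tested 7 days after SNL surgery, with a fresh baseline taken before dosing. Test compound, comparator or saline followed that baseline. Von Frey up-down method: start at 2 g, each filament applied once for 5 sec, 1 min between stimuli. Positive response was rapid left hind paw withdrawal or licking. Testing ran at 15–180 min post-dose, or until post-SNL baseline.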

male CD-1 mice [1] = assay: Warm-water tail-withdrawal assay of acute thermal nociception, i.v.
male CD-1 mice [2] = assay: CFA-induced tactile allodynia, von Frey; settings: i.v.
male CD-1 mice [3] = assay: Warm-water tail-withdrawal assay of acute thermal nociception, p.o.
male CD-1 mice [4] = assay: Antagonist; settings: naltrindole 10 mg/kg s.c., -10 min, DPDPE 30 nmol i.c.v.

NCC1(CC(=O)O)CCCCC1 [gabapentin]
time of peak effects (male Sprague Dawley rats; SNL model, rats (discussion)): ~ 90 min
Area under the Curve (duration of effect, peak dose) (male Sprague Dawley rats; rats, 7 days after SNL, BBI-11008 18 mg/kg, gabapentin 56 mg/kg): 130.2

CN1CC[C@]23c4c5ccc(O)c4O[C@H]2[C@@H](O)C=C[C@H]3[C@H]1C5 [morphine, Morphine sulfate]
duration of peak antinociception (male CD-1 mice [1]; BBI-11008 3.2-100 mg/kg, morphine 1-10 mg/kg): ~ 60 min
duration of peak effect (male CD-1 mice [1]; tail withdrawal (discussion)): ~ 1 hr
overall duration of effect (male CD-1 mice [1]; within the dose ranges tested): ~ 120 min
duration of peak effect (male CD-1 mice [2]; CFA model, mice (discussion)): 30 to 45 min
time of peak effects, reversal of tactile allodynia (male CD-1 mice [2]; mice, 24 hr after CFA, BBI-11008 10-32 mg/kg, morphine 1-3.2 mg/kg): 15 to 30 min
Area under the Curve (duration of effect, peak dose) (male CD-1 mice [2]; mice, BBI-11008 32 mg/kg, morphine 3.2 mg/kg, withdrawal threshold vs time): 12.85
duration of peak effect (male CD-1 mice [3]; tail withdrawal (discussion)): ~ 2 hr
overall duration of effect (male CD-1 mice [3]; within the dose ranges tested): ~ 180 min

[D-Pen^2,D-Pen^5]enkephalin [DPDPE]
effect of NTI pretreatment on antinociceptive effects (male CD-1 mice [4]): fully blocked
